According to ChEMBL document CHEMBL2069227, “Cycloartane-type triterpenes from the leaves of Homonoia riparia with VEGF-induced angiogenesis inhibitory activity” (J Nat Prod, 2012):
Active and inactive are the calls of the source. The rule behind the calls is not given here.

Tests used:
Rattus norvegicus [1] = assay: Inhibition of VEGF-induced vascular permeability in intradermally dosed Sprague-Dawley rat assessed as reduction in extravasation of Evans blue dye by Miles assay; type: functional, organism-based
How it was run: (§1)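 Male Sprague–Dawley rats (250–300 g) were anesthetized and shaved, then re-anesthetized 2–3 days later and given 150 μL 1% Evans blue i.v. After 15 min, 15 μL was injected intradermally: VEGF (100 ng/mL), compound (1, 5 or 10 μg/mL) in PBS, or PBS alone. Skin was dissected after 1 h, dye eluted with formamide at 56 °C, and OD read at 620 nm. n = 3 at 10 μg/mL.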

Rattus norvegicus [2] = assay: Inhibition of VEGF-induced vascular permeability in intradermally dosed Sprague-Dawley rat assessed as reduction in extravasation of Evans blue dye at 10 ug/ml by Miles assay; type: functional; how it was run: as §1
HUVEC [3] = assay: Inhibition of VEGF-induced angiogenesis in HUVECs assessed as reduction in capillary-like tube formation on matrigel at 12.5 uM incubated for 6 hrs by fluorescence microscopy; type: functional; details: Homo sapiens
How it was run: (§2)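 HUVECs were cultured to the supplier's standard protocol. 5 × 10^4 cells were plated on basement membrane extract in medium with VEGF (10 ng/mL), with or without compound, and incubated 6 h. Cells were stained with 2 μM Calcein AM in PBS for 30 min. Tubes were imaged by fluorescence microscopy and quantified by image analysis against untreated cultures. Means ± SD, n = 3.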

HUVEC [4] = assay: Inhibition of VEGF-induced angiogenesis in HUVECs assessed as reduction in capillary-like tube formation on matrigel at 25 uM incubated for 6 hrs by fluorescence microscopy; type: functional; details: Homo sapiens; how it was run: as §2
HUVEC [5] = assay: Toxicity in HUVECs at 12.5 uM; type: cell-based; details: human
HUVEC [6] = assay: Toxicity in HUVECs at 25 uM; type: cell-based; details: human

## C=C(CC[C@@H](C)[C@H]1[C@@H](O)C[C@@]2(C)[C@@H]3C[C@@H](O)[C@H]4C(C)(C)[C@@H](O[C@@H]5OC[C@@H](O)[C@H](O)[C@H]5O)CC[C@@]45C[C@@]35CC[C@]12C)C(C)C (relative stereo)
Rattus norvegicus [1]
  inhibition: Dose-dependent effect

## C=C(CC[C@@H](C)[C@H]1[C@@H](O)C[C@@]2(C)[C@@H]3[C@@H](O)[C@@H](O)[C@H]4C(C)(C)[C@@H](O[C@@H]5OC[C@@H](O)[C@H](O)[C@H]5O)CC[C@@]45C[C@@]35CC[C@]12C)C(C)C
Rattus norvegicus [1]
  inhibition: Dose-dependent effect
Rattus norvegicus [2]
  inhibition (INH): 64%
HUVEC [3]
  inhibition at 12.5 µM: 28.5%
HUVEC [4]
  inhibition at 25 µM: 59.5%
HUVEC [5]
  Activity: Non-toxic
HUVEC [6]
  Activity: Non-toxic

## C=C(CC[C@@H](C)[C@H]1[C@@H](O)C[C@@]2(C)[C@@H]3[C@@H](O)C[C@H]4C(C)(C)[C@@H](O[C@@H]5OC[C@@H](O)[C@H](O)[C@H]5O)CC[C@@]45C[C@@]35CC[C@]12C)C(C)C
Rattus norvegicus [1]
  inhibition: Dose-dependent effect

## C=C(CC[C@@H](C)[C@H]1[C@@H](O)C[C@@]2(C)[C@@H]3C[C@@H](O)[C@H]4C(C)(C)[C@@H](O)CC[C@@]45C[C@@]35CC[C@]12C)C(C)C (relative stereo)
Rattus norvegicus [1]
  inhibition: inactive

## C=C(CC[C@@H](C)[C@H]1CC[C@@]2(C)[C@@H]3[C@@H](O)[C@@H](O)[C@H]4C(C)(C)[C@@H](O[C@@H]5OC[C@@H](O)[C@H](O)[C@H]5O)CC[C@@]45C[C@@]35CC[C@]12C)C(C)C (relative stereo)
Rattus norvegicus [1]
  inhibition: inactive

## C=C(CC[C@@H](C)[C@H]1CC[C@@]2(C)[C@@H]3[C@@H](O)[C@@H](O)[C@H]4C(C)(C)[C@@H](O)CC[C@@]45C[C@@]35CC[C@]12C)C(C)C
Rattus norvegicus [1]
  inhibition: inactive
